pIC50, pKi: −log10 of the molar value. Activity calls are given as the source filed them. The calls are words filed in the database; no cut-off is given here.
Tests used:
[1] = tested on: MCF7; experiment: Antitumor activity against human MCF7 cells assessed as cell growth inhibition at 10 uM incubated for 48 hrs by sulforhodamine B assay; assay type: functional; conditions: read-out: GI
Procedure, shortened: (§1)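 NCI Drug Evaluation Branch protocol: primary single-dose screen at 10 μM across a 57-line human cancer panel. Drug exposure is 48 h. Cell growth and viability are read by sulforhodamine B assay. Data are given as a mean graph of percent growth of treated cells and reported as percentage growth inhibition (GI%).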

[2] = tested on: MDA-MB-468; experiment: Antitumor activity against human MDA-MB-468 cells assessed as cell growth inhibition at 10 uM incubated for 48 hrs by sulforhodamine B assay; assay type: functional; conditions: read-out: GI; procedure, shortened: as §1
[3] = target: Cyclin-dependent kinase 2/cyclin E1 (Homo sapiens, UniProt P24941); experiment: Inhibition of CDK2/cyclin E (unknown origin) expressed in baculovirus infected Sf21 insect cells using histone H1 as substrate in presence of [gamma33P]ATP
[4] = tested on: MCF7; experiment: Induction of apoptosis in human MCF7 cells assessed as fold increase in apoptotic cells by Annexin V-FITC/propidium iodide staining based flow cytometric analysis relative to control; assay type: functional
[5] = tested on: MCF7; experiment: Induction of cell cycle arrest in human MCF7 cells assessed as decrease in S phase population at IC50 concentration incubated for 24 hrs by PI/RNase staining based flow cytometric analysis; assay type: functional
Procedure, shortened: (§2)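 Cells were washed in ice-cold PBS, fixed in ice-cold 70% ethanol, treated with 100 µg/mL RNase and stained with 40 µg/mL PI. DNA content was read by flow cytometry, with sub-G1 compared against control.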

[6] = tested on: MDA-MB-468; experiment: Antiproliferative activity against human MDA-MB-468 cells measured after 48 hrs under CoCl2-induced hypoxic condition by MTT assay; assay type: functional, cell-based; conditions: MDA-MB-468, 48 h
[7] = tested on: NCI/ADR-RES; experiment: Antitumor activity against human NCI/ADR-RES cells assessed as cell growth inhibition at 10 uM incubated for 48 hrs by sulforhodamine B assay; assay type: functional, cell-based; procedure, shortened: as §1
[8] = tested on: IGROV-1; experiment: Antitumor activity against human IGROV1 cells assessed as cell growth inhibition at 10 uM incubated for 48 hrs by sulforhodamine B assay; assay type: functional; conditions: read-out: GI; procedure, shortened: as §1
[9] = tested on: MDA-MB-468; experiment: Potency index, ratio of staurosporine IC50 to compound IC50 for antiproliferative activity against human MDA-MB-468 cells measured after 48 hrs under CoCl2-induced hypoxic condition by MTT assay; assay type: functional
[10] = tested on: MCF7; experiment: Antiproliferative activity against human MCF7 cells measured after 48 hrs under normoxic condition by MTT assay; assay type: functional, cell-based; conditions: MCF7, 48 h
[11] = tested on: A498; experiment: Antitumor activity against human A498 cells assessed as cell growth inhibition at 10 uM incubated for 48 hrs by sulforhodamine B assay; assay type: functional; conditions: read-out: GI; procedure, shortened: as §1
[12] = tested on: NCI-H226; experiment: Antitumor activity against human NCI-H226 assessed as cell growth inhibition at 10 uM incubated for 48 hrs by sulforhodamine B assay; assay type: functional; conditions: read-out: GI; procedure, shortened: as §1
[13] = target: Carbonic anhydrase 2 (Homo sapiens, UniProt P00918); experiment: Inhibition of recombinant human carbonic anhydrase 2 preincubated with enzyme for 15 mins by phenol red dye based stopped flow CO2 hydrase assay
[14] = tested on: HOP-92; experiment: Antitumor activity against human HOP92 cells assessed as cell growth inhibition at 10 uM incubated for 48 hrs by sulforhodamine B assay; assay type: functional; conditions: read-out: GI; procedure, shortened: as §1
[15] = tested on: MCF7; experiment: Induction of cell cycle arrest in human MCF7 cells assessed as accumulation at G2/M phase at IC50 concentration incubated for 24 hrs by PI/RNase staining based flow cytometric analysis; assay type: functional; procedure, shortened: as §2
[16] = tested on: CCRF-CEM; experiment: Antitumor activity against human CCRF-CEM cells assessed as cell growth inhibition at 10 uM incubated for 48 hrs by sulforhodamine B assay; assay type: functional; conditions: read-out: GI; procedure, shortened: as §1
[17] = tested on: MCF7; experiment: Induction of apoptosis in human MCF7 cells assessed as late apoptotic cells by Annexin V-FITC/propidium iodide staining based flow cytometric analysis (reference value: 0.29 %); assay type: functional
[18] = tested on: MCF7; experiment: Antiproliferative activity against human MCF7 cells measured after 48 hrs under CoCl2-induced hypoxic condition by MTT assay; assay type: functional, cell-based; conditions: MCF7, 48 h
[19] = tested on: MCF7; experiment: Induction of apoptosis in human MCF7 cells assessed as necrotic cells by Annexin V-FITC/propidium iodide staining based flow cytometric analysis (reference value: 1.3 %); assay type: functional
[20] = target: CDK9/cyclin T1 (Homo sapiens, UniProt P50750); experiment: Inhibition of human full-length N-terminal GST/His6-tagged CDK9 (1 to 372 residues)/His6-tagged Cyclin-T1 (1 to 726 residues) expressed in sf9 cells using (YSPTSPS)2KK peptide as substrate in presence of [gamma33P]ATP
Chain of CDK9/cyclin T1 (O60563 whole entry, the tested form may be a part): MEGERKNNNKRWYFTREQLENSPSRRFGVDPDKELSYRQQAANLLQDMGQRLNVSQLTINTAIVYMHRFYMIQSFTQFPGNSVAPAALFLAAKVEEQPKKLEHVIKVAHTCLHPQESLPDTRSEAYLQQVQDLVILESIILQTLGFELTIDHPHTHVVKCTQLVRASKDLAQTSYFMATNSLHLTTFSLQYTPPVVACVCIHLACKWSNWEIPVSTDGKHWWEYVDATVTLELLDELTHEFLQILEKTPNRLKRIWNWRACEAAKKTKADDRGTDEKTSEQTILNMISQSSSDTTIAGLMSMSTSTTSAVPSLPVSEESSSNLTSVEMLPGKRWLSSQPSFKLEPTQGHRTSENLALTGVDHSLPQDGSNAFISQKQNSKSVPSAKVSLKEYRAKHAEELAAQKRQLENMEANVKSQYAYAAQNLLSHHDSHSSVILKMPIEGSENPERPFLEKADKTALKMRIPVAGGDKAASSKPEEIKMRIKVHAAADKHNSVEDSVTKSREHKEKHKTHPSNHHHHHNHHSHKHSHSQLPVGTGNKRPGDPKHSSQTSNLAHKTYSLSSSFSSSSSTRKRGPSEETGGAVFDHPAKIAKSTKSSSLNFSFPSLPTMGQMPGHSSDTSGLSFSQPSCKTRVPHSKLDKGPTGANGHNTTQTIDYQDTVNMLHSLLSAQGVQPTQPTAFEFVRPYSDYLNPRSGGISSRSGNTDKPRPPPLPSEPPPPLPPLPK
Chain of CDK9/cyclin T1 (P50750 whole entry, the tested form may be a part): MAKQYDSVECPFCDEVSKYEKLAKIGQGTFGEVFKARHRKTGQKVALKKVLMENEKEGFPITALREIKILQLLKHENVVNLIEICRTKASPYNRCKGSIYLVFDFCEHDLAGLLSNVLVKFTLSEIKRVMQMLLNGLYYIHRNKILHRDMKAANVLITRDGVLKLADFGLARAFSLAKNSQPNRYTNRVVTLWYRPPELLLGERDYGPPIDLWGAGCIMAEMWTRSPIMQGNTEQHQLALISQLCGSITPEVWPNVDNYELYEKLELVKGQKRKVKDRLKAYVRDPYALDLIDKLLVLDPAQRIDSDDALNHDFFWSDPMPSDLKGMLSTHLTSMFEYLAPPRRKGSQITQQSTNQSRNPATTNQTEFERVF

[21] = tested on: KM12; experiment: Antitumor activity against human KM12 cells assessed as cell growth inhibition at 10 uM incubated for 48 hrs by sulforhodamine B assay; assay type: functional; conditions: read-out: GI; procedure, shortened: as §1
[22] = tested on: RXF 393; experiment: Antitumor activity against human RXF 393 cells assessed as cell growth inhibition at 10 uM incubated for 48 hrs by sulforhodamine B assay; assay type: functional; conditions: read-out: GI; procedure, shortened: as §1
[23] = tested on: MDA-MB-468; experiment: Potency index, ratio of staurosporine IC50 to compound IC50 for antiproliferative activity against human MDA-MB-468 cells measured after 48 hrs under normoxic condition by MTT assay; assay type: functional
[24] = target: Carbonic anhydrase 12 (Homo sapiens, UniProt O43570); experiment: Inhibition of recombinant human carbonic anhydrase 12 preincubated with enzyme for 15 mins by phenol red dye based stopped flow CO2 hydrase assay
Chain of Carbonic anhydrase 12 (O43570 whole entry): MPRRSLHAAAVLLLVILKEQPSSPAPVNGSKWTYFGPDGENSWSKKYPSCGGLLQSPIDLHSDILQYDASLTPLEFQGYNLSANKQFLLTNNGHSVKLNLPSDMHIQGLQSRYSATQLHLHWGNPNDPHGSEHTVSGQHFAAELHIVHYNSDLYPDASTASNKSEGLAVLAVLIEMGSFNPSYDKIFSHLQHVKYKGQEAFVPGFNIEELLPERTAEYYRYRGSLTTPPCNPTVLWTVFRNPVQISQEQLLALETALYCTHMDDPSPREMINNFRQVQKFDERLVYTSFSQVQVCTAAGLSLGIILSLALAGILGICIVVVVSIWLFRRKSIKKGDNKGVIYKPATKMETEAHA

[25] = tested on: T47D; experiment: Antitumor activity against human T-47D cells assessed as cell growth inhibition at 10 uM incubated for 48 hrs by sulforhodamine B assay; assay type: functional; conditions: read-out: GI
Procedure, shortened: (§3)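 NCI one-dose screen: 57-cell-line panel exposed at 10 μM for 48 h, Drug Evaluation Branch protocol. Growth and viability read by sulforhodamine B; data given as percent growth inhibition from the mean-graph of percent growth of treated cells.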

[26] = tested on: MCF7; experiment: Induction of apoptosis in human MCF7 cells assessed as early apoptotic cells by Annexin V-FITC/propidium iodide staining based flow cytometric analysis (reference value: 0.47 %); assay type: functional
[27] = tested on: NCI-H322M; experiment: Antitumor activity against human NCI-H322M cells assessed as cell growth inhibition at 10 uM incubated for 48 hrs by sulforhodamine B assay; assay type: functional; conditions: read-out: GI; procedure, shortened: as §1
[28] = target: Carbonic anhydrase 9 (Homo sapiens, UniProt Q16790); experiment: Inhibition of recombinant human carbonic anhydrase 9 preincubated with enzyme for 15 mins by phenol red dye based stopped flow CO2 hydrase assay
[29] = tested on: MDA-MB-468; experiment: Antiproliferative activity against human MDA-MB-468 cells measured after 48 hrs under normoxic condition by MTT assay; assay type: functional, cell-based; conditions: MDA-MB-468, 48 h
[30] = tested on: MCF7; experiment: Potency index, ratio of staurosporine IC50 to compound IC50 for antiproliferative activity against human MCF7 cells measured after 48 hrs under normoxic condition by MTT assay; assay type: functional
[31] = target: Carbonic anhydrase 1 (Homo sapiens, UniProt P00915); experiment: Inhibition of recombinant human carbonic anhydrase 1 preincubated with enzyme for 15 mins by phenol red dye based stopped flow CO2 hydrase assay
Chain of Carbonic anhydrase 1 (P00915 whole entry): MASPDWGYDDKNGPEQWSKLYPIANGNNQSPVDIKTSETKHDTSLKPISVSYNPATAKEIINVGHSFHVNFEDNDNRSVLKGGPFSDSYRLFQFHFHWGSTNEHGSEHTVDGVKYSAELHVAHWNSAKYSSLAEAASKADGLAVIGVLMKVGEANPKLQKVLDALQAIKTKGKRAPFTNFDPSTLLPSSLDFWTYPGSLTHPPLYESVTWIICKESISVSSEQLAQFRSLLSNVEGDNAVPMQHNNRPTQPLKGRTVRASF

[32] = tested on: MCF7; experiment: Potency index, ratio of staurosporine IC50 to compound IC50 for antiproliferative activity against human MCF7 cells measured after 48 hrs under CoCl2-induced hypoxic condition by MTT assay; assay type: functional
[33] = tested on: UO-31; experiment: Antitumor activity against human UO-31 cells assessed as cell growth inhibition at 10 uM incubated for 48 hrs by sulforhodamine B assay; assay type: functional; conditions: read-out: GI; procedure, shortened: as §3
[34] = tested on: SN12C; experiment: Antitumor activity against human SN12C cells assessed as cell growth inhibition at 10 uM incubated for 48 hrs by sulforhodamine B assay; assay type: functional; conditions: read-out: GI; procedure, shortened: as §1
[35] = tested on: MCF7; experiment: Induction of cell cycle arrest in human MCF7 cells assessed as fold increase in apoptotic cells at sub-G1 phase at IC50 concentration incubated for 24 hrs by PI/RNase staining based flow cytometric analysis relative to control; assay type: functional; procedure, shortened: as §2
[36] = tested on: NCI-H522; experiment: Antitumor activity against human NCI-H522 cells assessed as cell growth inhibition at 10 uM incubated for 48 hrs by sulforhodamine B assay; assay type: functional; conditions: read-out: GI; procedure, shortened: as §1

Structure (SMILES): N#Cc1c(-c2ccccc2)nc2c(/N=N/c3ccc(S(N)(=O)=O)cc3)c(N)nn2c1N
- inhibition of growth at 10 µM [1]: 60%
- inhibition of growth at 10 µM [2]: 58%
- pIC50 [3]: < 4.90
- fold change (FC) [4]: 26
- Activity [5]: Active
- pIC50 [6]: 5.97
- Activity [7]: inactive
- inhibition of growth at 10 µM [8]: 35%
- Ratio IC50 [9]: 6
- pIC50 [10]: 6.18
- inhibition of growth at 10 µM [11]: 30%
- inhibition of growth at 10 µM [12]: 24%
- pKi [13]: 6.04
- inhibition of growth at 10 µM [14]: 27%
- Activity [15]: Active
- inhibition of growth at 10 µM [16]: 21%
- Activity [17]: 16.94%
- pIC50 [18]: 6.02
- Activity [19]: 2.64%
- pIC50 [20]: < 4.90
- inhibition of growth at 10 µM [21]: 50%
- inhibition of growth at 10 µM [22]: 42%
- Ratio IC50 [23]: 2.3
- pKi [24]: 7.40
- inhibition of growth at 10 µM [25]: 26%
- Activity [26]: 8.46%
- inhibition of growth at 10 µM [27]: 21%
- pKi [28]: 7.47
- pIC50 [29]: 5.72
- Ratio IC50 [30]: 5
- pKi [31]: 5.57
- Ratio IC50 [32]: 9
- inhibition of growth at 10 µM [33]: 25%
- inhibition of growth at 10 µM [34]: 24%
- fold change (FC) [35]: 7
- inhibition of growth at 10 µM [36]: 54%

From ChEMBL document CHEMBL4680175, “Sulfonamide-based ring-fused analogues for CAN508 as novel carbonic anhydrase inhibitors endowed with antitumor activity: Design, synthesis, and in vitro biological evaluation” (Eur J Med Chem, 2020)
